Laboratory results from ChEMBL document CHEMBL1139475, “Structural, mutagenic, and kinetic analysis of the binding of substrates and inhibitors of human phenylethanolamine N-methyltransferase” (J Med Chem, 2005).
Numbering of substitutions follows the chain as printed. In names and notes the source's numbering stands.

Experiments:
[1] = molecular target: Phenylethanolamine N-methyltransferase (Homo sapiens, UniProt P11086, K57A); experiment: (§1) Activity of human PNMT K57A mutant assessed as phenylethanolamine methylation
Outline: (§2)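 C-terminally His6-tagged human PNMT mutants made by site-directed mutagenesis, expressed in E. coli BL21(DE3)-pLysS, and purified by Ni affinity then gel filtration. Steady-state kinetics used 50 mM potassium phosphate pH 8.0 with [3H]-AdoMet and phenylethanolamine, each varied between 0.3 and 3 × Km. Incubation was 30 min at 30 °C, quenched with borate pH 10, extracted into toluene/isoamyl alcohol, and counted by scintillation.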

[2] = molecular target: Phenylethanolamine N-methyltransferase (Homo sapiens, UniProt P11086, E219A); experiment: (§3) Activity of human PNMT E219A mutant assessed as phenylethanolamine methylation; outline: as §2
[3] = molecular target: T1, Phenylethanolamine N-methyltransferase (Homo sapiens, UniProt P11086); experiment: Activity of human wild type PNMT assessed as phenylethanolamine methylation
T1 sequence (P11086 whole entry): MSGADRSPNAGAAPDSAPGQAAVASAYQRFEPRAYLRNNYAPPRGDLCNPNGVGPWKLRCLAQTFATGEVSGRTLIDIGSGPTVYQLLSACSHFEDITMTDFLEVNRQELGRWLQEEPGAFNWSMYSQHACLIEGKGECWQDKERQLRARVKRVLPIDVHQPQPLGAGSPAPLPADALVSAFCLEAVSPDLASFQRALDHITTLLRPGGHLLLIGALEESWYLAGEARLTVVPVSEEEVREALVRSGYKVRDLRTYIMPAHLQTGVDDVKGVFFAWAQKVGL

[4] = molecular target: Phenylethanolamine N-methyltransferase (Homo sapiens, UniProt P11086, V53A); experiment: (§4) Activity of human PNMT V53A mutant assessed as phenylethanolamine methylation; outline: as §2
[5] = molecular target: Phenylethanolamine N-methyltransferase (Homo sapiens, UniProt P11086, D267A); experiment: Activity of human PNMT D267A mutant assessed as phenylethanolamine methylation
[6] = molecular target: Phenylethanolamine N-methyltransferase (Homo sapiens, UniProt P11086, D267N); experiment: (§5) Activity of human PNMT D267N mutant assessed as phenylethanolamine methylation; outline: as §2
[7] = molecular target: T1, Phenylethanolamine N-methyltransferase; experiment: Binding affinity to human free PNMT
[8] = Binding affinity to human PNMT-S-adenosyl-L-methionine complex
[9] = substrate: C[S+](CC[C@H](N)C(=O)[O-])C[C@H]1O[C@@H](n2cnc3c(N)ncnc32)[C@H](O)[C@@H]1O; experiment: as §4; outline: as §2
[10] = substrate: NCC(O)c1ccc(Cl)c(Cl)c1; experiment: as §4; outline: as §2
[11] = substrate: C[S+](CC[C@H](N)C(=O)[O-])C[C@H]1O[C@@H](n2cnc3c(N)ncnc32)[C@H](O)[C@@H]1O; experiment: as §3; outline: as §2
[12] = substrate: NCC(O)c1ccc(Cl)c(Cl)c1; experiment: as §3; outline: as §2
[13] = substrate: C[S+](CC[C@H](N)C(=O)[O-])C[C@H]1O[C@@H](n2cnc3c(N)ncnc32)[C@H](O)[C@@H]1O; experiment: as §1; outline: as §2
[14] = substrate: NCC(O)c1ccc(Cl)c(Cl)c1; experiment: as §1; outline: as §2
[15] = substrate: C[S+](CC[C@H](N)C(=O)[O-])C[C@H]1O[C@@H](n2cnc3c(N)ncnc32)[C@H](O)[C@@H]1O; conditions: Homo sapiens
[16] = substrate: NCC(O)c1ccc(Cl)c(Cl)c1; conditions: Homo sapiens
[17] = substrate: C[S+](CC[C@H](N)C(=O)[O-])C[C@H]1O[C@@H](n2cnc3c(N)ncnc32)[C@H](O)[C@@H]1O; experiment: as §5; outline: as §2
[18] = substrate: NCC(O)c1ccc(Cl)c(Cl)c1; experiment: as §5; outline: as §2
[19] = substrate: C[S+](CC[C@H](N)C(=O)[O-])C[C@H]1O[C@@H](n2cnc3c(N)ncnc32)[C@H](O)[C@@H]1O; conditions: Homo sapiens; remark: listed apart in the source
[20] = substrate: NCC(O)c1ccc(Cl)c(Cl)c1; conditions: Homo sapiens; remark: listed apart in the source

Phenylethanolamine N-methyltransferase (Homo sapiens, UniProt P11086, V53A), sequence (P11086 whole entry V53A): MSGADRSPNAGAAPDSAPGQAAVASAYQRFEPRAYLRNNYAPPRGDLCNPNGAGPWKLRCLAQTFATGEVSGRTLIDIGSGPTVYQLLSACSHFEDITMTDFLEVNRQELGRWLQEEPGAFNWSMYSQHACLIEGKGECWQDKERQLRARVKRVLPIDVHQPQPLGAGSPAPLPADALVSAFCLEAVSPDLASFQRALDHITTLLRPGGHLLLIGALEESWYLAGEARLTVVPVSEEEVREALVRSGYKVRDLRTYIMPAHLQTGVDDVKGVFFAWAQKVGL
Phenylethanolamine N-methyltransferase (Homo sapiens, UniProt P11086, D267A), sequence (P11086 whole entry D267A): as the sequence (P11086 whole entry V53A) above, with A53V, D267A counted along it
Phenylethanolamine N-methyltransferase (Homo sapiens, UniProt P11086, D267N), sequence (P11086 whole entry D267N): as the sequence (P11086 whole entry V53A) above, with A53V, D267N counted along it
Phenylethanolamine N-methyltransferase (Homo sapiens, UniProt P11086, E219A), sequence (P11086 whole entry E219A): as the sequence (P11086 whole entry V53A) above, with A53V, E219A counted along it
Phenylethanolamine N-methyltransferase (Homo sapiens, UniProt P11086, K57A), sequence (P11086 whole entry K57A): as the sequence (P11086 whole entry V53A) above, with A53V, K57A counted along it

C[S+](CC[C@H](N)C(=O)[O-])C[C@H]1O[C@@H](n2cnc3c(N)ncnc32)[C@H](O)[C@@H]1O (stereo not given in full) [ADEMETIONINE]
Kd [1]: 10.7 µM | Kd [2]: 7.5 µM | Kd [3]: 4.8 µM | Kd [4]: 7.1 µM | Kd [5]: 11 µM | Kd [6]: 7.5 µM

CC(N)c1cccc(Cl)c1Cl (stereo not given)
Ki [7]: 1.33 µM | Ki [8]: 0.072 µM

B1: Phenylethanolamine N-methyltransferase (Homo sapiens), P11086 V53A (protein)
chain: T1 sequence (P11086 whole entry) with V53A
Km [9]: 9.6 µM | Km [10]: 1630 µM

B2: Phenylethanolamine N-methyltransferase (Homo sapiens), P11086 E219A (protein)
chain: T1 sequence (P11086 whole entry) with E219A
Km [11]: 7.1 µM | Km [12]: 580 µM

B3: Phenylethanolamine N-methyltransferase (Homo sapiens), P11086 K57A (protein)
chain: T1 sequence (P11086 whole entry) with K57A
Km [13]: 11.7 µM | Km [14]: 1310 µM

B4: Phenylethanolamine N-methyltransferase (Homo sapiens), P11086 (protein)
chain: T1 sequence (P11086 whole entry)
Km [15]: 1.2 µM | Km [16]: 100 µM

B5: Phenylethanolamine N-methyltransferase (Homo sapiens), P11086 D267N (protein)
chain: T1 sequence (P11086 whole entry) with D267N
Km [17]: 7.1 µM | Km [18]: 1640 µM

B6: Phenylethanolamine N-methyltransferase (Homo sapiens), P11086 D267A (protein)
chain: T1 sequence (P11086 whole entry) with D267A
Km [19]: 2.4 µM | Km [20]: 2050 µM
